Data on 7 compounds can be found in ChEMBL document CHEMBL4680104, “Structure-Based Optimization of Small-Molecule Inhibitors for the β-Catenin/B-Cell Lymphoma 9 Protein-Protein Interaction” (J Med Chem, 2018).

Test [1] deals with A549. Put plainly: Cytotoxicity in human A549 cells assessed as reduction in cell viability incubated for 72 hrs by MTS assay. Format: functional, cell-based. The settings on record: A549, 72 h. An outline of the steps:
(§1)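 Cells seeded at 5 × 10^3 cells/well, kept overnight at 37 °C, then exposed to inhibitors at various concentrations for 72 h. Viability read with a freshly mixed PMS (0.92 mg/mL) : MTS (2 mg/mL) reagent at 1:19, incubated 3 h at 37 °C, A490 measured. […] Triplicate; mean ± SD.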

Test [2] relates to SW480. The test is described as follows: Cytotoxicity in human SW480 cells assessed as reduction in cell viability incubated for 72 hrs by MTS assay. The test is classed as functional, cell-based. The settings on record: SW480, 72 h. An outline of the steps: as §1
For test [3], the system named is HCT-116. Put plainly: Cytotoxicity in human HCT-116 cells assessed as reduction in cell viability incubated for 72 hrs by MTS assay. The test is classed as functional, cell-based. The settings on record: HCT-116, 72 h. An outline of the steps: as §1
In test [4] the test system is MDA-MB-231. Put plainly: Cytotoxicity in human MDA-MB-231 cells assessed as reduction in cell viability incubated for 72 hrs by MTS assay. The test is classed as functional, cell-based. The conditions noted are these: MDA-MB-231, 72 h. An outline of the steps:
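Triple-negative breast cancer line seeded at 5 × 10^3 cells/well, held overnight at 37 °C, then exposed to inhibitor over a concentration range for 72 h. Viability read out with a fresh 1:19 mix of PMS (0.92 mg/mL) and MTS (2 mg/mL), incubated 3 h at 37 °C, A490 measured.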

Test [5] addresses T1, beta-catenin-B-cell lymphoma 9 protein complex (Homo sapiens, UniProt P35222).
T1 sequence (P35222 whole entry): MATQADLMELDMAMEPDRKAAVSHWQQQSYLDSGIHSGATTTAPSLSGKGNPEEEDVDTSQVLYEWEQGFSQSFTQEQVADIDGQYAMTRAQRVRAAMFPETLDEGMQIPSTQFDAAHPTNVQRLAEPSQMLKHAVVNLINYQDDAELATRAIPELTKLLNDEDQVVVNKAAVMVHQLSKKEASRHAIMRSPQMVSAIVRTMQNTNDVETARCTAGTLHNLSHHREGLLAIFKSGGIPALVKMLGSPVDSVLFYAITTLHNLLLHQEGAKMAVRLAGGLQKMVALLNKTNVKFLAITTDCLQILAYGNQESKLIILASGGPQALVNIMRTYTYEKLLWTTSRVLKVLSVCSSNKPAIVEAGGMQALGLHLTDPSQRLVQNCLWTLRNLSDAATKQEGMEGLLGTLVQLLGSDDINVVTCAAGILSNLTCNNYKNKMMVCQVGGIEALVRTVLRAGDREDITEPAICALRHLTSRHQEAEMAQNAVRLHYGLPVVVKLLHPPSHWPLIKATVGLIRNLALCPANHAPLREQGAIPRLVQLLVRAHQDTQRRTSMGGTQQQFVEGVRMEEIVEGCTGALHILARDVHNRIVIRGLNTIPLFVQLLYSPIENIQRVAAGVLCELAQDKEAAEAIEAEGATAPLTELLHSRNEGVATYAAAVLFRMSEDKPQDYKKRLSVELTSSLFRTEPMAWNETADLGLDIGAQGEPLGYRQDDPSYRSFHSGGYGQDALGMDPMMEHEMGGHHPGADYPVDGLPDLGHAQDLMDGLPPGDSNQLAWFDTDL
T1 sequence (O00512 whole entry): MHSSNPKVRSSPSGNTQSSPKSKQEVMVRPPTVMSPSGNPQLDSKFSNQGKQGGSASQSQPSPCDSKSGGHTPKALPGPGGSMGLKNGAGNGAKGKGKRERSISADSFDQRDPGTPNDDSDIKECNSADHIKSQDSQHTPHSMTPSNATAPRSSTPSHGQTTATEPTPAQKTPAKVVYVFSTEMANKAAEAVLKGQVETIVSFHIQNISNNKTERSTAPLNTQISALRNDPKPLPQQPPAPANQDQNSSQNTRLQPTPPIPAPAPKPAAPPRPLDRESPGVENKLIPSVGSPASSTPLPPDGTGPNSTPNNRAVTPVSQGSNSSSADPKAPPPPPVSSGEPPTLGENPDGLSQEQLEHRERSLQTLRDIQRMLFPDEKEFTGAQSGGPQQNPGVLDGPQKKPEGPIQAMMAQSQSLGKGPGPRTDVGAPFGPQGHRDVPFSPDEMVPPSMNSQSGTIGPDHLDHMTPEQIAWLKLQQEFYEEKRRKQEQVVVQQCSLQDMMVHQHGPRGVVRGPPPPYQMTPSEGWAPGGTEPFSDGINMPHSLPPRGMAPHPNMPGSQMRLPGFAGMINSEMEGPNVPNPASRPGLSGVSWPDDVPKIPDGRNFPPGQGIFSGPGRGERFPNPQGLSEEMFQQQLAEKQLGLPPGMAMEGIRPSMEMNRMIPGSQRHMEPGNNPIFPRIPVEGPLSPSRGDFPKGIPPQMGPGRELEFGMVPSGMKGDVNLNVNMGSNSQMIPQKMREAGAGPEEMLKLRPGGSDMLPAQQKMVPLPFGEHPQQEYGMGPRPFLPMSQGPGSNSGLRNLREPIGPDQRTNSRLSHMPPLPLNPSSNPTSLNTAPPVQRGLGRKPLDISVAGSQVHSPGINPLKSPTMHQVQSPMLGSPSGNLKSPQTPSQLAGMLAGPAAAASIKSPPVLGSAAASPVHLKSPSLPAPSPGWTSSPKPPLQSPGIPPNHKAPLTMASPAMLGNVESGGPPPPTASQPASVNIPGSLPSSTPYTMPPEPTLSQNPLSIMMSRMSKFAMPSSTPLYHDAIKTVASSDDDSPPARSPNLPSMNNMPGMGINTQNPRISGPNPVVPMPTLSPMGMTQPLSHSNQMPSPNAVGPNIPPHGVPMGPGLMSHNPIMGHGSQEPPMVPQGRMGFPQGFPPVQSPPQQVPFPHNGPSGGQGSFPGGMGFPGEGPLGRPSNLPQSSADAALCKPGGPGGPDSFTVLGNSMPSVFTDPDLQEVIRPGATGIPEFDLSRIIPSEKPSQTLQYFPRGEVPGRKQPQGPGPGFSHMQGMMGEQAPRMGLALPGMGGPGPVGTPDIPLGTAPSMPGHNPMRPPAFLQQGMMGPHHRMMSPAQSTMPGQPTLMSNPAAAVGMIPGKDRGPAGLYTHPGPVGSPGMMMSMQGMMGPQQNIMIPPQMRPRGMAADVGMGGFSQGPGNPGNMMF
Put plainly: Inhibition of protein interaction between beta-catenin (unknown origin)/BCL9 in HEK293 cells transfected with beta-catenin assessed as reduction in Wnt/beta-catenin transactivation incubated for 24 hrs by Wnt-responsive TOP-Flash luciferase reporter assay. Format: cell-based. An outline of the steps: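 HEK293 cells were cotransfected using FuGENE6 with 45 ng TOPFlash or FOPFlash reporter, 135 ng pcDNA3.1-β-catenin and 20 ng pCMV-RL normalization reporter. After 24 h in DMEM with 10% FBS at 37 °C, inhibitors or DMSO were added for 24 h. Reporter activity was read with a dual luciferase system, normalized, and compared with DMSO-treated cells. Triplicate.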

With `Cl.Cl.O=C(Nc1ccc(O[C@H]2CCNC2)c(-c2ccc(F)cc2)c1)c1ccc(O[C@H]2CCNC2)c(-c2ccc3cc(F)ccc3c2)c1`, the IC50 in test [1] was determined as 3.7 µM; in test [2] it was 1.8 µM; in test [3], 5.6 µM; in test [4], 2.1 µM; in test [5] it was 10 µM.
Consider `Cl.Cl.O=C(Nc1ccc(O[C@H]2CCNC2)c(-c2ccc(F)cc2)c1)c1ccc(O[C@H]2CCNC2)c(-c2ccc3ccsc3c2)c1`, for which the IC50 is 9.4 µM in test [1]; 2 µM in test [2]; 7.5 µM in test [3]; 2.8 µM in test [4]; 6.2 µM in test [5].
The matching figures for `Cl.Cl.O=C(Nc1ccc(O[C@@H]2CCNC2)c(-c2cccc(-c3nn[nH]n3)c2)c1)c1ccc(O[C@H]2CCNC2)c(-c2ccc(F)c(F)c2)c1`: above 400 µM, 41 µM, 55 µM, 73 µM and 25 µM.
Consider `Cl.Cl.O=C(Nc1ccc(O[C@H]2CCNC2)c(-c2ccc(F)cc2)c1)c1ccc(O[C@H]2CCNC2)c(-c2ccc(F)c(F)c2)c1`, for which the IC50 in test [5] was determined as 4.5 µM.
For `Cc1cc(F)ccc1-c1cc(NC(=O)c2ccc(O[C@H]3CCNC3)c(-c3ccc(F)c(F)c3)c2)ccc1O[C@H]1CCNC1.Cl.Cl`, the half-inhibitory concentration (IC50) in test [1] was found to be 10 µM; in test [2], 0.9 µM; in test [3] it was 5.6 µM; in test [4] it was 4.1 µM.
In the case of `Cl.Cl.O=C(Nc1ccc(O[C@H]2CCNC2)c(-c2ccc(F)cc2)c1)c1ccc(O[C@H]2CCNC2)c(C2CCC(C(F)(F)F)CC2)c1` (stereo not given in full), the IC50 in test [1] came to 4.8 µM; in test [2] it was 3.6 µM; in test [3], 5.6 µM; in test [4], 2.3 µM; in test [5], 10 µM.
The matching figures for `Cl.Cl.O=C(Nc1ccc(O[C@H]2CCNC2)c(-c2ccc(F)cc2)c1)c1cnc(O[C@H]2CCNC2)c(-c2ccc(F)c(F)c2)c1`: 26 µM, 3 µM, 8.7 µM, 3.6 µM and 22 µM.
